Laboratory results published in ChEMBL document CHEMBL4028857, “Anchimerically Activated ProTides as Inhibitors of Cap-Dependent Translation and Inducers of Chemosensitization in Mantle Cell Lymphoma” (J Med Chem, 2017).
Active and inactive are the calls of the source. No cut-off for these calls is given here.

Experiments:
[1] = target: Eukaryotic translation initiation factor 4E (Homo sapiens) (UniProt P06730); experiment: Inhibition of eIF4E in human GRANTA-519 cells assessed as down regulation of Bcl-2 protein expression at 50 to 200 uM after 48 hrs by Western blot method; format: cell-based
Sequence of Eukaryotic translation initiation factor 4E (Homo sapiens) (P06730 whole entry): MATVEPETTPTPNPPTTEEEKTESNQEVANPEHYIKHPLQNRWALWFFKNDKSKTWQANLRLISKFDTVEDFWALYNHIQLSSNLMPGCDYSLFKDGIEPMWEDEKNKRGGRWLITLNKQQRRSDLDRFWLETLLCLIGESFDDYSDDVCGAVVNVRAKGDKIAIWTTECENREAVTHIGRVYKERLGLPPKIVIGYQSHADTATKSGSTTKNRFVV
How it was run: (§1)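 MCL lines treated 48 h with compound; protein quantified and Western blotted with eIF4E, eIF4G, actin, c-Myc and Bcl-2 antibodies.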

Rattus norvegicus = experiment: AUC (0 to 8 hrs) in Sprague-Dawley rat plasma assessed as 9-((2R,3R,4S,5R)-5-(((((2-(1H-Indol-3-yl)ethyl)amino)-(hydroxy)phosphoryl)oxy)methyl)-3,4-dihydroxytetrahydrofuran-2-yl)-2-amino-7-(2-(4-chlorophenoxy)ethyl)-6-oxo-6,9-dihydro-1H-purin-7-ium at 2.5 mg/kg, iv by LC-MS/MS analysis; format: ADME, organism-based; design: time < 8 hr, dose 2.5 mg/kg, route intravenous; settings: in vivo
How it was run: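 Female Sprague-Dawley rats (250-274 g, n=3, catheterized femoral/jugular veins) dosed once p.o. by gavage (25 mg/kg) then, after a 3-day washout, i.v. (2.5 mg/kg). Formulation: 10 mg/mL in 0.5% aqueous CMC with 5% DMSO. Serial blood draws to 480 min into K2EDTA; plasma protein-precipitated with acetonitrile plus internal standards; LC-MS/MS (positive MRM); non-compartmental PK; %F from dose-normalized AUC per rat.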

[2] = target: Eukaryotic translation initiation factor 4E (Homo sapiens) (UniProt P06730); experiment: Inhibition of eIF4E in human Mino cells assessed as increase in p27 protein expression after 48 hrs by Western blot method; format: cell-based; how it was run: as §1
[3] = Half life in HEPES buffer at 80 uM at pH 7.2 by RP-HPLC analysis; format: physicochemical
How it was run: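 Compound at 80 µM in 20 mM HEPES (pH 7.2 or 2.0) incubated at 37 °C; aliquots analyzed by RP-HPLC at 0, 1, 4, 6, 12, 18 and 24 h to follow methylthioalkyl deprotection and derive half-life.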

[4] = target: T1, Adenosine 5'-monophosphoramidase HINT1 (Homo sapiens, UniProt P49773); experiment: Prodrug activation in human GRANTA-519 cells assessed as hint1-mediated 2-amino-7-(2-(4-chlorophenoxy)ethyl)-9-((2R,3R,4S,5R)-3,4-dihydroxy-5-(phosphonooxymethyl)tetrahydrofuran-2-yl)-6-oxo-6,9-dihydro-1H-purin-7-ium formation per 5 million cells at 150 uM after 12 hrs by LC-MS/MS analysis relative to 9-((2R,3R,4S,5R)-5-(((((2-(1H-Indol-3-yl)ethyl)amino)-(hydroxy)phosphoryl)oxy)methyl)-3,4-dihydroxytetrahydrofuran-2-yl)-2-amino-7-(2-(4-chlorophenoxy)ethyl)-6-oxo-6,9-dihydro-1H-purin-7-ium; format: cell-based
T1 sequence (P49773 whole entry): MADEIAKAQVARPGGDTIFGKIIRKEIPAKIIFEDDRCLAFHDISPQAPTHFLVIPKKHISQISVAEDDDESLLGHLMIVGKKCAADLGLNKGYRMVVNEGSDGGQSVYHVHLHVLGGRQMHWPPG
How it was run: (§2)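 Mantle cell lymphoma cells (five million) grown in RPMI with 10% FBS, penicillin/streptomycin and L-glutamine at 37 °C, 5% CO2, then exposed to 150 µM compound for 12 h at 37 °C. Washed with ice-cold PBS, pellet extracted in MeOH/NH4OAc (60:40) with 80 fmol internal standards, three liquid-N2 freeze–thaw cycles, filtered, dried, redissolved in 20 mM HEPES pH 7.2. Analysed by LC-MS/MS against a standard curve.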

[5] = target: T1, Adenosine 5'-monophosphoramidase HINT1; experiment: Prodrug activation in human Mino cells assessed as Hint1 mediated 2-amino-7-(2-(4-chlorophenoxy)ethyl)-9-((2R,3R,4S,5R)-3,4-dihydroxy-5-(phosphonooxymethyl)tetrahydrofuran-2-yl)-6-oxo-6,9-dihydro-1H-purin-7-ium formation per 5 million cells at 150 uM after 12 hrs by LC-MS/MS analysis; format: cell-based; how it was run: as §2

inhibition [1]: inactive
AUC (Rattus norvegicus): 0.5 µg·min/mL
inhibition [2]: Dose-dependent effect
half-life at 80 µM [3]: 510 min
fold change (FC) [4]: 1.9
Drug metabolism [5]: 218 pmol
Compound: CSCCOP(=O)(NCCc1c[nH]c2ccccc12)OC[C@H]1O[C@@H](n2c[n+](CCOc3ccc(Cl)cc3)c3c(=O)[nH]c(N)nc32)[C@H](O)[C@@H]1O (stereo partly specified)
